Reference: PMC3742633 (Molecular cancer therapeutics, 2013)

Assays:
[1] = system: UACC-257; test: NCI 60 cell line screen, Sulforhodamine B Assay; format: cell-based; settings: Homo sapiens, UACC-257, 48 h
Procedure, shortened: (§1)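 Run through the National Cancer Institute 60 cell line screening service on its panel of 59 human cancer lines in vitro. Cytostatic/toxic effect was read as cellular protein content (sulforhodamine B) over 48 h.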

[2] = system: SK-MEL-5; test: NCI 60 cell line screen, Sulforhodamine B Assay; format: cell-based; settings: Homo sapiens, SK-MEL-5, 48 h
Procedure, shortened: as §1

[3] = system: TK-10; test: NCI 60 cell line screen, Sulforhodamine B Assay; format: cell-based; settings: Homo sapiens, TK-10, 48 h
Procedure, shortened: as §1

[4] = system: hexokinase; test: Activity of purified hexokinase; format: biochemical; settings: up to 100 μM; data not shown
[5] = system: HCT-116; test: NCI 60 cell line screen, Sulforhodamine B Assay; format: cell-based; settings: Homo sapiens, HCT-116, 48 h
Procedure, shortened: (§2)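 Run through the NCI-60 screening service: human cancer cell lines exposed to test compound for 48 h. Growth read as cellular protein content by sulforhodamine B staining, and GI50 derived from this.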

[6] = system: DU-145; test: NCI 60 cell line screen, Sulforhodamine B Assay; format: cell-based; settings: Homo sapiens, DU-145, 48 h
Procedure, shortened: as §2

[7] = system: OVCAR-8; test: NCI 60 cell line screen, Sulforhodamine B Assay; format: cell-based; settings: Homo sapiens, OVCAR-8, 48 h
Procedure, shortened: as §2

[8] = system: CT26 colon adenocarcinoma cells; test: CT26 xenograft tumor growth; format: in vivo, Balb/C athymic mice; settings: 25 mg/kg i.p. every 3 days × 4; similarly to irinotecan
[9] = biological target: recombinant human PFKFB3 protein (Homo sapiens, UniProt Q16875); test: Recombinant PFKFB3 kinase assay; format: biochemical
Sequence of recombinant human PFKFB3 protein (Q16875 whole entry): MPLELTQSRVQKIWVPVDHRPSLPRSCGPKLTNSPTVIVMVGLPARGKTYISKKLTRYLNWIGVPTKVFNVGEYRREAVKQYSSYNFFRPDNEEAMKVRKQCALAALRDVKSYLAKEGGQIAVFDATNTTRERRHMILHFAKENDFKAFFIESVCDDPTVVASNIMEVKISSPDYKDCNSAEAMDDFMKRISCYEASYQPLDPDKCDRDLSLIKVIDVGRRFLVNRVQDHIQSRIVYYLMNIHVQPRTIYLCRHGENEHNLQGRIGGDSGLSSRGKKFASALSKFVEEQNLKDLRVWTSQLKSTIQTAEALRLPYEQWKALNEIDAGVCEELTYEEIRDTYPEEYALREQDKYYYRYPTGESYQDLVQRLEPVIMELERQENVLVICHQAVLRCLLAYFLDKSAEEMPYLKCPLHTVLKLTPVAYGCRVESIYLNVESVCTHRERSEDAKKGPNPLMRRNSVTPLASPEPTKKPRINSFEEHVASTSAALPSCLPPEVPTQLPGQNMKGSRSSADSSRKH

[10] = system: MDA-MB-435; test: NCI 60 cell line screen, Sulforhodamine B Assay; format: cell-based; settings: Homo sapiens, MDA-MB-435, 48 h
Procedure, shortened: as §2

[11] = system: COLO 205; test: NCI 60 cell line screen, Sulforhodamine B Assay; format: cell-based; settings: Homo sapiens, COLO 205, 48 h
Procedure, shortened: as §2

[12] = system: LLC tumors; test: 18F-FDG micro-PET imaging of LLC-bearing mice; format: in vivo, C57Bl/6 mice; settings: 25 mg/kg i.p. once, 45 minutes, normalized to FDG uptake in the cerebellum
Procedure, shortened: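 Tumor-bearing mice were anesthetized with isoflurane and given 200 μCi FDG i.v. by tail vein. Baseline 15-min static micro-PET scans were taken 45 min after tracer (OSEM, 6 subsets/4 iterations). Tumor and cerebellum regions of interest were quantified in quadruplicate. 24 h later, test compound 25 mg/kg i.p. once, then re-scan 45 min later.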

[13] = system: SF-539; test: NCI 60 cell line screen, Sulforhodamine B Assay; format: cell-based; settings: Homo sapiens, SF-539, 48 h
Procedure, shortened: as §2

[14] = system: U-87 glioblastoma cells; test: U-87 MG xenograft tumor growth; format: in vivo, Balb/C athymic mice; settings: 25 mg/kg i.p. every 3 days × 4; compared with temozolomide
Procedure, shortened: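 U-87 MG cells from exponential culture (DMEM, 10% FCS) were washed and resuspended in PBS, and 1×10^6 cells were injected s.c. into 20 g Balb/C athymic mice. At 150–200 mg, tumours were randomised to DMSO, test compound (25 mg/kg i.p. every 3 days ×4) or temozolomide (30 mg/kg p.o., 3 days on/3 off). Blinded daily caliper mass = width²×length/2. Two experiments, n=8/group, mean±SD, unpaired two-tailed t-test.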

[15] = system: Jurkat or H522 cells; test: 2-[1-14C]-deoxy-D-glucose uptake; format: cell-based, human; settings: three hours exposure, Jurkat and H522
Procedure, shortened: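 Jurkat or H522 cells in RPMI 1640 + 10% FCS + 50 μg/ml gentamycin at 100,000/ml, treated immediately with DMSO vehicle or test compound for 3 h. Washed in glucose-free RPMI, 30 min with inhibitor, then 1 h with 14C-2-deoxyglucose (0.1 μCi/μl stock). Ice-cold washes, 0.5% SDS lysis, scintillation counting; counts normalized to BCA protein.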

[16] = system: LLC tumors; test: Lewis lung carcinoma; format: in vivo, C57Bl/6 mice
Procedure, shortened: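 C57Bl/6 mice (20 g) given 1×10^6 LLC cells s.c. in PBS. At 150–200 mg tumor mass, groups of 8 randomized to DMSO or test compound 25 mg/kg i.p. (methods: every 3 days ×4). Blinded caliper tumor mass and body mass recorded daily; lungs examined for metastases after 14 days. Separate subgroup at day 4: tumors assayed for F26BP, plus H&E and anti-cleaved caspase 3 immunohistochemistry on formalin-fixed paraffin sections.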

[17] = system: ACHN; test: NCI 60 cell line screen, Sulforhodamine B Assay; format: cell-based; settings: Homo sapiens, 48 h
Procedure, shortened: as §2

[18] = system: U251; test: NCI 60 cell line screen, Sulforhodamine B Assay; format: cell-based; settings: Homo sapiens, U-251, 48 h
Procedure, shortened: as §1

[19] = system: NCI-H522; test: NCI 60 cell line screen, Sulforhodamine B Assay; format: cell-based; settings: Homo sapiens, NCI-H522, 48 h
Procedure, shortened: as §2

[20] = system: SNB-19; test: NCI 60 cell line screen, Sulforhodamine B Assay; format: cell-based; settings: Homo sapiens, SNB-19, 48 h
Procedure, shortened: as §1

[21] = system: NCI/ADR-RES; test: NCI 60 cell line screen, Sulforhodamine B Assay; format: cell-based; settings: Homo sapiens, 48 h
Procedure, shortened: as §2

[22] = system: HT29; test: NCI 60 cell line screen, Sulforhodamine B Assay; format: cell-based; settings: Homo sapiens, HT-29, 48 h
Procedure, shortened: as §2

[23] = system: T-47D; test: NCI 60 cell line screen, Sulforhodamine B Assay; format: cell-based; settings: Homo sapiens, T47D, 48 h
Procedure, shortened: as §1

[24] = system: SN12C; test: NCI 60 cell line screen, Sulforhodamine B Assay; format: cell-based; settings: Homo sapiens, 48 h
Procedure, shortened: as §1

[25] = system: SF-268; test: NCI 60 cell line screen, Sulforhodamine B Assay; format: cell-based; settings: Homo sapiens, SF-268, 48 h
Procedure, shortened: as §2

[26] = system: RPMI-8226; test: NCI 60 cell line screen, Sulforhodamine B Assay; format: cell-based; settings: Homo sapiens, RPMI-8226, 48 h
Procedure, shortened: as §2

[27] = system: SK-MEL-28; test: NCI 60 cell line screen, Sulforhodamine B Assay; format: cell-based; settings: Homo sapiens, SK-MEL-28, 48 h
Procedure, shortened: as §1

[28] = system: SF-295; test: NCI 60 cell line screen, Sulforhodamine B Assay; format: cell-based; settings: Homo sapiens, SF-295, 48 h
Procedure, shortened: as §2

[29] = system: EKVX; test: NCI 60 cell line screen, Sulforhodamine B Assay; format: cell-based; settings: Homo sapiens, 48 h
Procedure, shortened: as §2

[30] = system: RXF 393; test: NCI 60 cell line screen, Sulforhodamine B Assay; format: cell-based; settings: Homo sapiens, RXF 393, 48 h
Procedure, shortened: as §2

[31] = four days after initiation, n=4

## O=C(C=Cc1ccc2ccccc2n1)c1ccncc1 [PFK15, 1-(4-pyridinyl)-3-(2-quinolinyl)-2-propen-1-one]
[1]
  GI50: 3.98 µM
[2]
  GI50: 3.47 µM
[3]
  GI50: 4.07 µM
[4]
  inhibition of activity of purified hexokinase: not inhibit
[5]
  GI50: 1.32 µM
[6]
  GI50: 2.24 µM
[7]
  GI50: 1.82 µM
[8]
  growth of colon adenocarcinomas (CT26): suppressed the growth
[9]
  IC50: 0.207 µM
[9]; relative to 3PO
  fold more activity against PFKFB3 than 3PO: approximately 100 fold
[10]
  GI50: 3.24 µM
[11]
  GI50: 2.45 µM
[12]
  reduction in 18F-FDG uptake: ~ 50%
[13]
  GI50: 2.51 µM
[14]
  activity against glioblastoma growth (U-87 MG): lower than that observed by temozolomide
[15]
  effect on glucose uptake (14C-2DG): reduced
[16]; PFK15 i.p., C57Bl/6 mice
  effect on body mass of LLC-bearing mice: without a major effect
[16]; PFK15 i.p., C57Bl/6 mice, 14 days
  growth of established LLC tumors: statistically significant reduction
[16]; after 14 days
  lung metastases in LLC-bearing mice: no lung metastases
[16]; [31]
  cells positive for cleaved caspase 3 by immunohistochemistry: marked increase
  tumor-associated F26BP: reduced
[17]
  GI50: 2.04 µM
[18]
  GI50: 2.04 µM
[19]
  GI50: 1.74 µM
[20]
  GI50: 4.57 µM
[21]
  GI50: 3.89 µM
[22]
  GI50: 2.51 µM
[23]
  GI50: 3.63 µM
[24]
  GI50: 1.86 µM
[25]
  GI50: 5.25 µM
[26]
  GI50: 2.19 µM
[27]
  GI50: 2.09 µM
[28]
  GI50: 13.5 µM
[29]
  GI50: 12.9 µM
[30]
  GI50: 1.7 µM
